≈ marks a conversion by molar mass, not a printed value.
How the values were obtained:
Assay type in all cases: functional
[1] = tested on: Staphylococcus aureus; assay: Antimicrobial activity against Staphylococcus aureus isolate 27971 expressing FusB and harboring pUB101 carrying cadX coding sequence by Etest
[2] = tested on: Staphylococcus aureus; assay: Antimicrobial activity against Staphylococcus aureus RN4220 transformed with Staphylococcus aureus isolate 27971 carrying pUB101 expressing cadX coding sequence by Etest
Outline: (§1)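 Plasmid DNA was extracted from each clinical bacteremia isolate after overnight growth in LB with 0.5% glycine, using lysostaphin/lysozyme/proteinase K lysis and alkaline lysis. It was electroporated into restriction-negative S. aureus RN4220 (2.3 kV, 25 μF, 100 Ω) and transformants were selected on NYE agar with ampicillin 1 μg/ml at 37°C. Fusidic acid MIC was read by Etest on Mueller-Hinton agar following the manufacturer's instructions.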

[3] = tested on: Staphylococcus aureus; assay: Antimicrobial activity against cadX coding sequence deficient Staphylococcus aureus isolate 28335 expressing FusC C90T mutant and harboring pMW2 by Etest
[4] = tested on: Staphylococcus aureus; assay: Antimicrobial activity against cadXD coding sequence deficient Staphylococcus aureus isolate 27971 expressing FusB by Etest
Outline: (§2)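 Fusidic acid-resistant S. aureus bacteremia clinical isolates, originally from Statens Serum Institut. MIC read by Etest on Mueller-Hinton agar, following the manufacturer's instructions. Liquid cultures grown in LB at 37°C with shaking at 200 rpm. fusB and cadXD presence checked by PCR and sequencing.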

[5] = tested on: Staphylococcus aureus; assay: Antimicrobial activity against Staphylococcus aureus RN4220 transformed with Staphylococcus aureus isolate 28332 carrying pUB101 cadX coding sequence by Etest; outline: as §1
[6] = tested on: Staphylococcus aureus; assay: Antimicrobial activity against cadXD coding sequence deficient Staphylococcus aureus isolate 28332 expressing FusB by Etest; outline: as §2
[7] = tested on: Staphylococcus aureus; assay: Antimicrobial activity against cadX coding sequence deficient Staphylococcus aureus isolate 28400 expressing FusC C90T mutant and harboring pMW2 by Etest
[8] = tested on: Staphylococcus aureus; assay: Antimicrobial activity against cadXD coding sequence deficient Staphylococcus aureus isolate 27980 expressing FusB by Etest; outline: as §2
[9] = tested on: Staphylococcus aureus; assay: Antimicrobial activity against Staphylococcus aureus isolate 28362 expressing FusA Val90Ile mutant by Etest
[10] = tested on: Staphylococcus aureus; assay: Antimicrobial activity against cadXD coding sequence deficient Staphylococcus aureus isolate 27856 expressing FusB by Etest; outline: as §2
[11] = tested on: Staphylococcus aureus; assay: Antimicrobial activity against Staphylococcus aureus isolate 27844 expressing FusA Ala376Val, Leu461Phe, Asp463Gly, Ala655Pro mutant and harboring pMW2 carrying cadX coding sequence by Etest
[12] = tested on: Staphylococcus aureus; assay: Antimicrobial activity against cadX coding sequence deficient Staphylococcus aureus isolate 28150 expressing FusC and harboring pMW2 by Etest
[13] = tested on: Staphylococcus aureus; assay: Antimicrobial activity against Staphylococcus aureus isolate 28130 expressing FusA Leu461Ser mutant pMW2 carrying cadX coding sequence by Etest
[14] = tested on: Staphylococcus aureus; assay: Antimicrobial activity against Staphylococcus aureus isolate 28332 expressing FusB and harboring pUB101 carrying cadX coding sequence by Etest
[15] = tested on: Staphylococcus aureus; assay: Antimicrobial activity against Staphylococcus aureus isolate 27856 expressing FusB and harboring pUB101 carrying cadX coding sequence by Etest
[16] = tested on: Staphylococcus aureus; assay: Antimicrobial activity against Staphylococcus aureus isolate 28416 expressing FusC by Etest
[17] = tested on: Staphylococcus aureus; assay: Antimicrobial activity against Staphylococcus aureus isolate 27731 expressing FusA Ala71Val, Asp189Gly, Pro406Leu mutant and harboring pMW2 carrying cadX coding sequence by Etest
[18] = tested on: Staphylococcus aureus; assay: Antimicrobial activity against cadX coding sequence deficient Staphylococcus aureus isolate 28414 expressing FusC C90T mutant and harboring pMW2 by Etest
[19] = tested on: Staphylococcus aureus; assay: Antimicrobial activity against Staphylococcus aureus RN4220 transformed with Staphylococcus aureus isolate 28444 carrying pUB101 expressing cadX coding sequence by Etest; outline: as §1
[20] = tested on: Staphylococcus aureus; assay: Antimicrobial activity against Staphylococcus aureus isolate 27624 expressing FusB and harboring pUB101 carrying cadX coding sequence by Etest
[21] = tested on: Staphylococcus aureus; assay: Antimicrobial activity against cadX coding sequence deficient Staphylococcus aureus isolate 27768 expressing FusA Leu461Ser mutant and harboring pMW2 by Etest
[22] = tested on: Staphylococcus aureus; assay: Antimicrobial activity against cadXD coding sequence deficient Staphylococcus aureus isolate 28444 expressing FusB by Etest; outline: as §2
[23] = tested on: Staphylococcus aureus; assay: Antimicrobial activity against Staphylococcus aureus isolate 27657 expressing FusC by Etest
[24] = tested on: Staphylococcus aureus; assay: Antimicrobial activity against Staphylococcus aureus isolate 28084 expressing FusC and harboring pMW2 carrying cadX coding sequence by Etest
[25] = tested on: Staphylococcus aureus; assay: Antimicrobial activity against Staphylococcus aureus RN4220 transformed with Staphylococcus aureus isolate 27856 carrying pUB101 expressing cadX coding sequence by Etest; outline: as §1
[26] = tested on: Staphylococcus aureus; assay: Antimicrobial activity against cadX coding sequence deficient Staphylococcus aureus isolate 27962 expressing FusA Met453Ile mutant and harboring pMW2 by Etest
[27] = tested on: Staphylococcus aureus; assay: Antimicrobial activity against Staphylococcus aureus isolate 28444 expressing FusB and harboring pUB101 carrying cadX coding sequence by Etest
[28] = tested on: Staphylococcus aureus; assay: Antimicrobial activity against cadXD coding sequence deficient Staphylococcus aureus isolate 27624 expressing FusB by Etest; outline: as §2
[29] = tested on: Staphylococcus aureus; assay: Antimicrobial activity against Staphylococcus aureus RN4220 transformed with Staphylococcus aureus isolate 27624 carrying pUB101 expressing cadX coding sequence by Etest; outline: as §1
[30] = tested on: Staphylococcus aureus; assay: Antimicrobial activity against cadX coding sequence deficient Staphylococcus aureus isolate 28410 expressing FusC C90T mutant and harboring pMW2 by Etest
[31] = tested on: Staphylococcus aureus; assay: Antimicrobial activity against Staphylococcus aureus isolate 27980 expressing FusB and harboring pUB101 carrying cadX coding sequence by Etest
[32] = tested on: Staphylococcus aureus; assay: Antimicrobial activity against Staphylococcus aureus RN4220 transformed with Staphylococcus aureus isolate 27980 carrying pUB101 expressing cadX coding sequence by Etest; outline: as §1

Compound: CC(=O)O[C@H]1C[C@@]2(C)[C@@H](C[C@@H](O)[C@H]3[C@@]4(C)CC[C@@H](O)[C@@H](C)[C@@H]4CC[C@@]32C)/C1=C(\CCC=C(C)C)C(=O)O [FUSIDIC ACID]
- MIC [1]: 8 µg/mL (≈ 15.5 µM)
- MIC [2]: 8 µg/mL (≈ 15.5 µM)
- MIC [3]: 8 µg/mL (≈ 15.5 µM)
- MIC [4]: 0.094 µg/mL (≈ 0.182 µM)
- MIC [5]: 8 µg/mL (≈ 15.5 µM)
- MIC [6]: 0.125 µg/mL (≈ 0.242 µM)
- MIC [7]: 6 µg/mL (≈ 11.6 µM)
- MIC [8]: 0.094 µg/mL (≈ 0.182 µM)
- MIC [9]: 8 µg/mL (≈ 15.5 µM)
- MIC [10]: 0.094 µg/mL (≈ 0.182 µM)
- MIC [11]: 256 µg/mL (≈ 495 µM)
- MIC [12]: 8 µg/mL (≈ 15.5 µM)
- MIC [13]: 6 µg/mL (≈ 11.6 µM)
- MIC [14]: 12 µg/mL (≈ 23.2 µM)
- MIC [15]: 8 µg/mL (≈ 15.5 µM)
- MIC [16]: 8 µg/mL (≈ 15.5 µM)
- MIC [17]: 8 µg/mL (≈ 15.5 µM)
- MIC [18]: 6 µg/mL (≈ 11.6 µM)
- MIC [19]: 8 µg/mL (≈ 15.5 µM)
- MIC [20]: 6 µg/mL (≈ 11.6 µM)
- MIC [21]: 8 µg/mL (≈ 15.5 µM)
- MIC [22]: 0.064 µg/mL (≈ 0.124 µM)
- MIC [23]: 8 µg/mL (≈ 15.5 µM)
- MIC [24]: 12 µg/mL (≈ 23.2 µM)
- MIC [25]: 8 µg/mL (≈ 15.5 µM)
- MIC [26]: 4 µg/mL (≈ 7.74 µM)
- MIC [27]: 12 µg/mL (≈ 23.2 µM)
- MIC [28]: 0.094 µg/mL (≈ 0.182 µM)
- MIC [29]: 8 µg/mL (≈ 15.5 µM)
- MIC [30]: 6 µg/mL (≈ 11.6 µM)
- MIC [31]: 12 µg/mL (≈ 23.2 µM)
- MIC [32]: 8 µg/mL (≈ 15.5 µM)

From ChEMBL document CHEMBL1649442, “Genetic determinants of resistance to fusidic acid among clinical bacteremia isolates of Staphylococcus aureus” (2009)
